The subject of experiment [1] is Rattus norvegicus. Kind of experiment: Antisecretory activity in rat assessed as decrease in volume of gastric secretion at 1.5 mg/kg, sc immediately after surgery and again 2 hrs later measured after 4 hrs of pyloric ligation. The format is functional, Stomach. Further details: scale not given: the % may be the effect or the level left. Particulars: route subcutaneous. In a few lines:
(§1)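 Pylorus-ligated rats under ether anesthesia via midline incision; 1.5 mg/kg sc given immediately after surgery and again 2.0 h later (total 3 mg/kg), diluted in phosphate buffer pH 7.4, 1 mL/kg. Six rats per compound plus vehicle control group. Killed 4 h after ligation; gastric volume measured, contents centrifuged 5000 rpm 10 min, supernatant titrated with 0.1 N NaOH to pH 7.0 (mequiv); % change vs control.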

The subject of experiment [2] is Rattus norvegicus. Kind of experiment: Antisecretory activity in rat assessed as decrease in total acid at 1.5 mg/kg, sc immediately after surgery and again 2 hrs later measured after 4 hrs of pyloric ligation. The format is functional. More on the design: scale not given: the % may be the effect or the level left. Particulars: route subcutaneous. The essentials: as §1

Among the data in ChEMBL document CHEMBL3244143, “Synthesis and gastric antisecretory properties of an 8-aza-and a 10-oxa-8,12-secoprostaglandin” (1978) are Activity values, retold here.

Molecules are shown by their SMILES.

For the compound `CCCCCC(O)/C=C/CCOC(=O)CCCCCCCC(=O)OC` (stereo not given), the Activity with Rattus norvegicus [1] is on record as 25%; with Rattus norvegicus [2], 34%.

As to `CCCCC[C@H](O)/C=C/[C@H]1[C@H](O)CC(=O)[C@@H]1CCCCCCC(=O)O` [ALPROSTADIL], the Activity in the experiment on Rattus norvegicus [1] was 74%; in the experiment with Rattus norvegicus [2], 96%.

Turning to `CCCCCC(O)/C=C/CCCC(=O)N(C)CCCCCCC(=O)O` (stereo not given), the Activity with Rattus norvegicus [1] and in the experiment on Rattus norvegicus [2] was 25% each time.

As for `CCCCC[C@H](O)/C=C/[C@@H]1[C@@H](C/C=C\CCCC(=O)O)[C@@H](O)C[C@H]1O` [DINOPROST], the Activity with Rattus norvegicus [1] is 37%; in the experiment on Rattus norvegicus [2], 42%.

As to `CCCCCC(O)/C=C/CCCC(=O)N(C)CCCCCCC(=O)OC` (stereo not given), the Activity was 21% with Rattus norvegicus [1] and 32% in the experiment with Rattus norvegicus [2].
